Results from paper PMC11229888 (RSC Advances, 2024).

Tests used:
[1] = system: VEGFR-1; conditions: read-out: IC50 VEGFR-1; cited from earlier work
[2] = system: MCF-7; experiment: MTT anti-proliferative assay, MCF-7; type: cell-based; conditions: Homo sapiens, MCF7, read-out: IC50 MCF-7
Procedure, shortened: (§1)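 Cells grown in RPMI-1640 with 10% FBS, 100 units per ml penicillin and 100 μg ml−1 streptomycin at 37 °C, 5% CO2. Seeded at 1.0 × 10^4 cells per well for 48 h, then exposed to a range of test compound concentrations for 24 h. MTT (5 mg ml−1) added for 4 h, formazan dissolved in DMSO, A570 read; viability as percent of untreated; IC50 derived.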

[3] = system: Hep G2; experiment: MTT anti-proliferative assay, Hep G2; type: cell-based; conditions: Homo sapiens, HepG2, read-out: IC50 Hep G2
Procedure, shortened: as §1

[4] = biological target: VEGFR-2 (Homo sapiens, UniProt P35968); experiment: biochemical; conditions: IC50 VEGFR-2, mean ± S.D. of three experiments
Sequence of VEGFR-2 (P35968 20-1356): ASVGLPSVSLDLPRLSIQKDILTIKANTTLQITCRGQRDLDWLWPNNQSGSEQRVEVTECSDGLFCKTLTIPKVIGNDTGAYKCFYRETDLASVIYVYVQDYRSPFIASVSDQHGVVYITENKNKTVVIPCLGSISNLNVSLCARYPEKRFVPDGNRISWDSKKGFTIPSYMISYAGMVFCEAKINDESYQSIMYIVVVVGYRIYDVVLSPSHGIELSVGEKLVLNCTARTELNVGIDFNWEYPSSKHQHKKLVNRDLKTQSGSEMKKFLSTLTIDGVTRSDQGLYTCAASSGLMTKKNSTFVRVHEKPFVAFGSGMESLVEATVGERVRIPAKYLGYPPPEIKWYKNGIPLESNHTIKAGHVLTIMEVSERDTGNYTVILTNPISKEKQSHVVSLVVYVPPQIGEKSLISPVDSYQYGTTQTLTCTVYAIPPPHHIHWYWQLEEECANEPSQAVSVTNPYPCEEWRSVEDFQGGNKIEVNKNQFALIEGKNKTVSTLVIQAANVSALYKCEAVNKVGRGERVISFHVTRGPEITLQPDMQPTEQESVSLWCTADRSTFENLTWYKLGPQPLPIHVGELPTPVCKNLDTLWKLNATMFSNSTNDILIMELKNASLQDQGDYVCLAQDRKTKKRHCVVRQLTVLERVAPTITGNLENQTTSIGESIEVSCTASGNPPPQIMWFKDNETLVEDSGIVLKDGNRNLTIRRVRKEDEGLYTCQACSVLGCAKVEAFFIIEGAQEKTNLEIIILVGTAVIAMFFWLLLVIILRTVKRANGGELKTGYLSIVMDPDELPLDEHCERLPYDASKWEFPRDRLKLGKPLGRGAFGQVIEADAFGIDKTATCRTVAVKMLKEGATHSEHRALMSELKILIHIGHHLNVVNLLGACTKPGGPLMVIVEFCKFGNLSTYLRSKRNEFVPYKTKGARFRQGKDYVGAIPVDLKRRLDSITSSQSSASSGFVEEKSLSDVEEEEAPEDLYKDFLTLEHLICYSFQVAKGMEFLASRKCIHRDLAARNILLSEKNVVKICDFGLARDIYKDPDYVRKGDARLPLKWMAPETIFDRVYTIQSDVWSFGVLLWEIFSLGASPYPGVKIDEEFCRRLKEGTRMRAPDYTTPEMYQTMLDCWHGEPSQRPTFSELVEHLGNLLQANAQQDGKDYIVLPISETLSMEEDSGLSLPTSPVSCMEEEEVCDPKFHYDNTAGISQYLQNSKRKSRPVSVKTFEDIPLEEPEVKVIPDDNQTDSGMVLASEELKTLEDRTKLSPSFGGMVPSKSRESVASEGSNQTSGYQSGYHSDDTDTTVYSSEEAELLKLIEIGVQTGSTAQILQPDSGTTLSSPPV

| IC50 [2] [nM] | IC50 [4] [nM] | SMILES | IC50 [1] [nM] | IC50 [3] [nM] |
| --- | --- | --- | --- | --- |
| 150 | 331 ± 10 | O=C(Nc1ccc(Oc2nnc(-c3ccc(Cl)cc3)c3ccccc23)cc1)c1ccccc1 [Compound 5b, N-(4-[{4-(4-Chlorophenyl)phthalazin-1-yl}oxy]phenyl)benzamide] |  | 220 |
| 180 | 196 ± 10 | O=C(Nc1ccccc1)Nc1ccc(Oc2nnc(-c3ccc(Cl)cc3)c3ccccc23)cc1 [Compound 4a, 1-(4-[{4-(4-Chlorophenyl)phthalazin-1-yl}oxy]phenyl)-3-phenylurea] |  | 90 ± 10 |
| 180 |  | O=C(Nc1ccc(Oc2nnc(-c3ccc(Cl)cc3)c3ccccc23)cc1)c1cccc([N+](=O)[O-])c1 [Compound 5c, N-(4-[{4-(4-Chlorophenyl)phthalazin-1-yl}oxy]phenyl)-3-nitrobenzamide] |  | 1370 ± 140 |
| 870 ± 20 |  | CC(=NNC(=S)Nc1ccccc1)c1ccc(Nc2nnc(-c3ccc(Cl)cc3)c3ccccc23)cc1 [Compound 3b, 2-(1-[4-{(4-[4-Chlorophenyl]phthalazin-1-yl)amino}phenyl]ethylidene)-N-phenylhydrazine-1-carbothioamide] |  | 1530 ± 60 |
| 180 | 375 ± 10 | CC(=NNC(N)=S)c1ccc(Nc2nnc(-c3ccc(Cl)cc3)c3ccccc23)cc1 [Compound 3a, 2-(1-[4-{(4-[4-Chlorophenyl]phthalazin-1-yl)amino}phenyl]ethylidene)hydrazine-1-carbothioamide] |  | 180 |
| 1520 ± 10 |  | S=C(Nc1ccccc1)Nc1ccc(Oc2nnc(-c3ccc(Cl)cc3)c3ccccc23)cc1 [Compound 4b, 1-(4-[{4-(4-Chlorophenyl)phthalazin-1-yl}oxy]phenyl)-3-phenylthiourea] |  | 1630 ± 30 |
| 180 | 548 ± 20 | CC(=O)Nc1ccc(Oc2nnc(-c3ccc(Cl)cc3)c3ccccc23)cc1 [Compound 5a, N-(4-[{4-(4-Chlorophenyl)phthalazin-1-yl}oxy]phenyl)acetamide] |  | 260 |
| 1120 ± 20 |  | O=C(C=Cc1ccccc1)Nc1ccc(Oc2nnc(-c3ccc(Cl)cc3)c3ccccc23)cc1 [Compound 5d, N-(4-[{4-(4-Chlorophenyl)phthalazin-1-yl}oxy]phenyl)cinnamamide] |  | 1260 ± 30 |

Second part, the compound before the results:

| SMILES | IC50 [2] [nM] | IC50 [4] [nM] | IC50 [1] [nM] | IC50 [3] [nM] |
| --- | --- | --- | --- | --- |
| Clc1ccc(Nc2nnc(Cc3ccncc3)c3ccccc23)cc1 [Vatalanib] |  |  | 380 |  |
| CC(=NNC(=O)c1ccccc1)c1ccc(Nc2nnc(-c3ccc(Cl)cc3)c3ccccc23)cc1 [Compound 2a, N′-(1-[4-{(4-[4-Chlorophenyl]phthalazin-1-yl)amino}phenyl]ethylidene)benzohydrazide] | 1550 ± 10 |  |  | 770 ± 10 |
| CC(=NNC(=O)c1ccncc1)c1ccc(Nc2nnc(-c3ccc(Cl)cc3)c3ccccc23)cc1 [Compound 2g, N′-(1-[4-{(4-[4-Chlorophenyl]phthalazin-1-yl)amino}phenyl]ethylidene)isonicotinohydrazide] | 150 | 148 ± 10 |  | 120 ± 10 |
| CNC(=O)c1cc(Oc2ccc(NC(=O)Nc3ccc(Cl)c(C(F)(F)F)c3)cc2)ccn1 [Sorafenib, reference compound] | 50 ± 10 |  |  | 30 ± 10 |
| CC(=NNC(=O)c1ccc(N)cc1)c1ccc(Nc2nnc(-c3ccc(Cl)cc3)c3ccccc23)cc1 [Compound 2e, 4-Amino-N′-(1-[4-{(4-[4-chlorophenyl]phthalazin-1-yl)amino}phenyl]ethylidene)benzohydrazide] | 710 ± 20 |  |  | 1190 ± 40 |
| CC(=NNC(=O)c1ccccc1Br)c1ccc(Nc2nnc(-c3ccc(Cl)cc3)c3ccccc23)cc1 [Compound 2b, 2-Bromo-N′-(1-[4-{(4-[4-chlorophenyl]phthalazin-1-yl)amino}phenyl]ethylidene)benzohydrazide] | 980 ± 10 |  |  | 630 ± 10 |
| CC(=NNC(=O)c1cccnc1)c1ccc(Nc2nnc(-c3ccc(Cl)cc3)c3ccccc23)cc1 [Compound 2f, N′-(1-[4-{(4-[4-Chlorophenyl]phthalazin-1-yl)amino}phenyl]ethylidene)nicotinohydrazide] | 780 ± 10 |  |  | 750 ± 10 |
| CC(=NNC(=O)c1ccccc1O)c1ccc(Nc2nnc(-c3ccc(Cl)cc3)c3ccccc23)cc1 [Compound 2d, N′-(1-[4-{(4-[4-Chlorophenyl]phthalazin-1-yl)amino}phenyl]ethylidene)-2-hydroxybenzohydrazide] | 3710 ± 70 |  |  | 2180 ± 30 |
| CC(=NNC(=O)c1ccccc1Cl)c1ccc(Nc2nnc(-c3ccc(Cl)cc3)c3ccccc23)cc1 [Compound 2c, 2-Chloro-N′-(1-[4-{(4-[4-chlorophenyl]phthalazin-1-yl)amino}phenyl]ethylidene)benzohydrazide] | 1740 ± 10 |  |  | 590 ± 10 |
